Laboratory results published in ChEMBL document CHEMBL4138319, “Discovery, Synthesis, Pharmacological Profiling, and Biological Characterization of Brintonamides A-E, Novel Dual Protease and GPCR Modulators from a Marine Cyanobacterium” (J Med Chem, 2018).
Activity calls are given as the source filed them. The rule behind the calls is not given here. Square brackets hold non-standard residues; d marks the D form. Peptide text beside a SMILES is read from it. * marks the point of attachment. X1 = CC[C@H](C)[C@@H](OC(=O)/C=C/c1ccccc1)C(=O)*; dNMeF = CN[C@H](Cc1ccccc1)C(=O)O; NMeL = CN[C@@H](CC(C)C)C(=O)O

How the values were obtained:
[1] = target: T1, Somatostatin receptor type 3 (Homo sapiens, UniProt P32745); experiment: Antagonist activity at human SSTR3 expressed in HEK293 cells assessed as [Tyr1]-somatostatin 14-induced beta-arrestin recruitment pre-incubated for 30 mins before [Tyr1]-somatostatin 14 stimulation for 90 or 180 mins by chemiluminescence method; format: functional, cell-based
T1 sequence (P32745 whole entry): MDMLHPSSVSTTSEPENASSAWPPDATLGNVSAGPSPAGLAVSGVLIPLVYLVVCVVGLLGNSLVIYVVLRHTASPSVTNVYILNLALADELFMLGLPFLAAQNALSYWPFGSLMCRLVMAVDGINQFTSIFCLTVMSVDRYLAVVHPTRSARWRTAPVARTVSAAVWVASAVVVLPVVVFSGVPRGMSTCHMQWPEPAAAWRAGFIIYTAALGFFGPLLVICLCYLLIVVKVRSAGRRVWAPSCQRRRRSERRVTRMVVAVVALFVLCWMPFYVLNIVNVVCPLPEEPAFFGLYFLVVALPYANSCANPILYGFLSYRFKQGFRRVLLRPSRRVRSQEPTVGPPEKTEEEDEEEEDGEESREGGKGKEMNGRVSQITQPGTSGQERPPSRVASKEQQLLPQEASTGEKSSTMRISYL
Outline: (§1)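 PathHunter β-arrestin complementation assay, antagonist mode. Cells co-express ProLink-tagged GPCR and enzyme-acceptor-tagged β-arrestin and are pre-incubated with sample for 30 min at 37 °C or room temperature. Dose-response: 10 points, 3-fold dilutions from 20 μM, in duplicate.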

MDA-MB-231 [2] = experiment: Antimigratory activity against human MDA-MB-231 cells at 10 uM after 48 hrs by transwell migration assay relative to control; format: functional
Caspase-14 = target: T2, Caspase-14 (Homo sapiens, UniProt P31944); experiment: Inhibition of human caspase 14 using Ac-WEHD-AMC fluorogenic peptide as substrate by fluorescence assay
T2 sequence (P31944 whole entry): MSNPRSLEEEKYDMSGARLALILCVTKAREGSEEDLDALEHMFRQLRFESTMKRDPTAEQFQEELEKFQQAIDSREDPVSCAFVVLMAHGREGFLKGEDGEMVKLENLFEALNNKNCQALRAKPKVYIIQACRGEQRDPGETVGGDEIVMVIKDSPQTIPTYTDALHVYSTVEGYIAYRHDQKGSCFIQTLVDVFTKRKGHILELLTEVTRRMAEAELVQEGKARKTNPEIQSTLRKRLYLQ
Outline: (§2)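 Activity followed as a time course of rising fluorescence from a fluorescently labelled peptide substrate. The initial linear slope (signal/min) was used.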

Kallikrein-7 [3] = target: T3, Kallikrein-7 (Homo sapiens, UniProt P49862); experiment: Mixed type inhibition of kallikrein 7 (unknown origin) using fluorescently labeled peptide substrate by fluorescence assay based Michaelis-Menten kinetic plot analysis
T3 sequence (P49862 30-253 limits assumed): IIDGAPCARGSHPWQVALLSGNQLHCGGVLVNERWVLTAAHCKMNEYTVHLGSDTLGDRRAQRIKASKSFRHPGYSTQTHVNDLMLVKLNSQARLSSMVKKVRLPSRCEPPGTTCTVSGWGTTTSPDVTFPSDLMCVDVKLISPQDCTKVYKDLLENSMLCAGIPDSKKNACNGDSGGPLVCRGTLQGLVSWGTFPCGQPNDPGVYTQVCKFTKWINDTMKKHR

[4] = target: T4, Atypical chemokine receptor 3 (Homo sapiens, UniProt P25106); experiment: Agonist activity at human CXCR7 expressed in CHOK1 cells assessed as induction of beta-arrestin recruitment at 20 uM by chemiluminescence method; format: functional, cell-based
T4 sequence (P25106 whole entry): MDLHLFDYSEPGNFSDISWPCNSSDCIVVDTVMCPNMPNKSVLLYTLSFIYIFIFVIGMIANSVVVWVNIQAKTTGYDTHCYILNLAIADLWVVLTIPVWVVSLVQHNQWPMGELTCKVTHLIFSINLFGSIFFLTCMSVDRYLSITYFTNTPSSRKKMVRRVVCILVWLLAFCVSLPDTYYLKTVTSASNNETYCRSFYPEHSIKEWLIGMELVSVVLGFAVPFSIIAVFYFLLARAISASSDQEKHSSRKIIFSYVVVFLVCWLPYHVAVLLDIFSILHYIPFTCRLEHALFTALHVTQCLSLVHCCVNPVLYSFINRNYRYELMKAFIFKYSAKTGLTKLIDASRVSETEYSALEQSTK

[5] = target: T5, C-C chemokine receptor type 10 (Homo sapiens) (UniProt P46092); experiment: Antagonist activity at CCR10 in human MDA-MB-231 cells assessed as inhibition of CCL27-induced proliferation preincubated for 2 hrs followed by CCL27 addition measured after 48 hrs by MTT assay; format: functional, cell-based
T5 sequence (whole entry): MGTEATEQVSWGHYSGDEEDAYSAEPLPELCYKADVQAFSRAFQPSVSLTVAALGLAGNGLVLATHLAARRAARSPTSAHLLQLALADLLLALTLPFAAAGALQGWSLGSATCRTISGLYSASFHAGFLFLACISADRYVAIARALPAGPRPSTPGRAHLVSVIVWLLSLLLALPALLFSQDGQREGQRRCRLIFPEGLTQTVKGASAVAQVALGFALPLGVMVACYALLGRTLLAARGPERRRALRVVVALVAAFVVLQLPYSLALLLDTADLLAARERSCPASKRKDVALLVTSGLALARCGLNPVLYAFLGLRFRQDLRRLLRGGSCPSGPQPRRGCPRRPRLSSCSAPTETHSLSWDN
Outline: (§3)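 MDA-MB-231 cells are seeded at 10,000/well in serum-free DMEM for 24 h, then pretreated with compound for 2 h. CCL27 is added at 1 μg/mL final for 48 h. Viability is measured by MTT and compared with solvent control, mean ± SD, n = 3.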

[6] = target: T5, C-C chemokine receptor type 10 (Homo sapiens); experiment: Antagonist activity at CCR10 in human MDA-MB-231 cells assessed as inhibition of CCL27-induced proliferation up to 10 uM preincubated for 2 hrs followed by CCL27 addition measured after 48 hrs by MTT assay; format: functional, cell-based; outline: as §3
[7] = target: T6, C-C chemokine receptor type 10 (Homo sapiens, UniProt P46092); experiment: Antagonist activity at human CCR10 expressed in human U2OS cells assessed as inhibition of CCL27-induced beta-arrestin recruitment pre-incubated for 30 mins before CCL27 stimulation for 90 or 180 mins by chemiluminescence method; format: functional, cell-based; outline: as §1
T6 sequence (P46092 whole entry): T5 sequence (whole entry)

Chymase = target: T7, Chymase (Homo sapiens, UniProt P23946); experiment: Inhibition of chymase (unknown origin) by fluorescence assay; outline: as §2
T7 sequence (P23946 whole entry): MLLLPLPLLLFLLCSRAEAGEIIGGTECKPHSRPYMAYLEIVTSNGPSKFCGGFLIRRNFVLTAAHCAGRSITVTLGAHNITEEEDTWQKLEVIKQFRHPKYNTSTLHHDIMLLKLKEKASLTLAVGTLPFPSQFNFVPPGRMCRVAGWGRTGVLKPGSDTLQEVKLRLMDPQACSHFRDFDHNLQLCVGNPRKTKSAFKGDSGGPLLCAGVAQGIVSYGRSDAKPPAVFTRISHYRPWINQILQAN

MDA-MB-231 [8] = experiment: Antiproliferative activity against human MDA-MB-231 cells after 48 hrs by MTT assay; format: functional, cell-based; details: Homo sapiens, MDA-MB-231, 48 h; read-out: IC50
Outline: (§4)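 MDA-MB-231 cells are grown in DMEM with 10% FBS and seeded at 10,000 cells/well for 24 h. Cells are then exposed to graded compound concentrations or DMSO for 48 h. Viability is measured by MTT.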

Kallikrein-7 [9] = target: T3, Kallikrein-7; experiment: Inhibition of recombinant human kallikrein 7 assessed as decrease in cleavage of E-cadherin at 10 uM after 30 mins or 2 hrs by silver staining based SDS-PAGE analysis
Kallikrein-7 [10] = target: T3, Kallikrein-7; experiment: Inhibition of kallikrein 7-mediated Dsg-2 shedding in human MDA-MB-468 cells at 0.01 to 10 uM incubated for 48 hrs by ELISA; format: cell-based
MDA-MB-231 [11] = experiment: Toxicity in human MDA-MB-231 cells assessed as inhibition of proliferation after 48 hrs by MTT assay; format: cell-based; details: mda-mb-231, 48 h; outline: as §4
[12] = target: T1, Somatostatin receptor type 3; experiment: Antagonist activity at human SSTR3 expressed in HEK293 cells assessed as [Tyr1]-somatostatin 14-induced beta-arrestin recruitment at 10 uM pre-incubated for 30 mins before [Tyr1]-somatostatin 14 stimulation for 90 or 180 mins by chemiluminescence method; format: functional, cell-based; design: scale not given: the % may be the effect or the level left
[13] = target: T4, Atypical chemokine receptor 3; experiment: Agonist activity at human CXCR7 expressed in CHOK1 cells assessed as induction of beta-arrestin recruitment at 10 uM by chemiluminescence method; format: functional, cell-based
Kallikrein-7 [14] = target: T3, Kallikrein-7; experiment: Inhibition of recombinant human kallikrein 7 assessed as decrease in cleavage of desmoglein-2 at 10 uM after 30 mins or 2 hrs by silver staining based SDS-PAGE analysis
MDA-MB-468 = experiment: Antimigratory activity against human MDA-MB-468 cells at 0.1 to 10 uM after 48 hrs; format: functional, cell-based
Outline: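 Transwell migration through an 8 μm pore membrane. 5000 MDA-MB-468 cells in DMEM with 10% FBS are treated with graded compound concentrations or solvent on both sides for 48 h at 37 °C. Migrated cells are stained with crystal violet and counted. Run in triplicate.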

[15] = target: T5, C-C chemokine receptor type 10 (Homo sapiens); experiment: Antagonist activity at human CCR10 expressed in human U2OS cells assessed as inhibition of CCL27-induced beta-arrestin recruitment at 10 uM pre-incubated for 30 mins before CCL27 stimulation for 90 or 180 mins by chemiluminescence method; format: functional, cell-based; design: scale not given: the % may be the effect or the level left

For `CC[C@H](C)[C@@H](OC(=O)/C=C/c1ccccc1)C(=O)N1CCC[C@H]1C(=O)NCC(=O)N(C)[C@@H](CC(C)C)C(=O)N[C@@H](C)C(=O)N(C)[C@H](Cc1ccccc1)C(=O)N1CCC[C@H]1C(=O)OC` (X1-PG[NMeL]A[dNMeF]P-OMe), the IC50 [1] was 3.12 µM, the Activity (MDA-MB-231 [2]) was 60% and the IC50 (Caspase-14) was 10.1 µM. For the same compound, the inhibition (Kallikrein-7 [3]) was “Active”, the Activity [4] was 91% and the inhibition [5] was “Dose-dependent effect”. It also gave an inhibition [6] of 10%, an IC50 [7] of 0.44 µM and an IC50 (Chymase) of 23.2 µM. The IC50 (MDA-MB-231 [8]) was 16.7 µM, the inhibition (Kallikrein-7 [9]) was “Active” and the inhibition (Kallikrein-7 [10]) was “inactive”. For the same compound, the Activity (MDA-MB-231 [11]) was “Non-Toxic”, the Activity [12] was 77% and the Activity [13] was 86%. The inhibition (Kallikrein-7 [14]) was “Active”, the Activity (MDA-MB-468) was “Active” and the Activity [15] was 98%.
